≈ marks a conversion by molar mass, not a printed value.
Key:
[1] = Toxicity in Galleria mellonella larvae assessed as larval survival at 100 ug/ml after 48 hrs relative to control
How it was run: (§1)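 Ten healthy larvae per group, stored at 15°C in the dark. Each got a 20 µL injection into the haemocoel via the last left proleg, with compound freshly made in sterile water containing <1% v/v DMSO. Larvae were incubated at 30°C and survival scored every 24 h; death was no movement on stimulation plus cuticle discolouration. Controls were untreated, pierced-only and vehicle. Mean % survival of two independent experiments.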

[2] = Toxicity in Galleria mellonella larvae assessed as larval survival at 100 ug/ml after 24 hrs relative to control; how it was run: as §1
Candida albicans [3] = experiment: Antibiofilm activity against Candida albicans PMC 1042 assessed as inhibition of biofilm formation by XTT reduction assay; assay type: functional
How it was run: (§2)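 Biofilm method of Pierce et al. Biofilms were treated either during formation or once mature (24 h preformed). Metabolic activity of the cells within the biofilm was read by XTT reduction. BMIC50 is the lowest concentration giving a 50% drop in metabolic activity versus the untreated growth control. At least two experiments on separate dates, triplicate, reported as median.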

[4] = Toxicity in Galleria mellonella larvae assessed as larval survival at 50 ug/ml after 72 hrs relative to control; how it was run: as §1
Candida albicans [5] = experiment: Antibiofilm activity against Candida albicans PMC 1082 assessed as inhibition of mature biofilm formation by XTT reduction assay; assay type: functional; how it was run: as §2
Candida albicans [6] = experiment: Antibiofilm activity against Candida albicans ATCC 10231 assessed as inhibition of mature biofilm formation by XTT reduction assay; assay type: functional
How it was run: (§3)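 Biofilm assay after Pierce et al., with compound applied either during biofilm formation or to 24 h pre-formed (mature) biofilm. Read-out is metabolic activity of cells in the biofilm by XTT reduction. BMIC50 is the lowest concentration giving a 50% drop relative to untreated growth control. Tested in triplicate, at least two experiments on separate dates; median reported.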

[7] = Toxicity in Galleria mellonella larvae assessed as larval survival at 10 ug/ml after 24 hrs relative to control; how it was run: as §1
Candida albicans [8] = experiment: Antibiofilm activity against Candida albicans ATCC 10261 assessed as inhibition of biofilm formation by XTT reduction assay; assay type: functional; how it was run: as §2
Candida albicans [9] = experiment: Antifungal activity against planktonic form of Candida albicans ATCC 10261 by broth microdilution method; assay type: organism-based; conditions: in vitro
How it was run: (§4)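 Broth microdilution per CLSI M27-A3 and M27-S4. Strains were grown on Sabouraud dextrose agar at 35°C for 24 h. Final inoculum 1×10^3–5×10^3 cells/mL. Compounds were dissolved in DMSO (final <1%); 1% DMSO served as control. Final range 256–0.25 µg/mL. MIC50 is the lowest concentration giving ≥50% growth inhibition. Three independent experiments in duplicate, median; fluconazole as reference.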

[10] = Toxicity in Galleria mellonella larvae assessed as larval survival at 10 ug/ml after 72 hrs relative to control; how it was run: as §1
Candida albicans [11] = experiment: Antibiofilm activity against Candida albicans ATCC 10261 assessed as inhibition of mature biofilm formation by XTT reduction assay; assay type: functional; how it was run: as §2
Candida albicans [12] = experiment: Antifungal activity against planktonic form of Candida albicans ATCC 10231 by broth microdilution method; assay type: organism-based; conditions: in vitro
How it was run: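 CLSI M27-A3 broth microdilution. Cells grown on Sabouraud dextrose agar at 35°C for 24 h; final inoculum 1×10^3–5×10^3 cells/mL. Compounds from DMSO stocks, final DMSO below 1%, final range 256–0.25 µg/mL. Controls were DMSO 1% and fluconazole reference. MIC50 is the lowest concentration giving ≥50% growth inhibition. Three independent experiments in duplicate; median reported.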

[13] = Toxicity in Galleria mellonella larvae assessed as larval survival at 5 ug/ml after 72 hrs relative to control; how it was run: as §1
[14] = Toxicity in Galleria mellonella larvae assessed as larval survival at 5 ug/ml after 48 hrs relative to control; how it was run: as §1
[15] = Toxicity in Galleria mellonella larvae assessed as larval survival at 500 ug/ml after 48 hrs relative to control; how it was run: as §1
Candida albicans [16] = experiment: Antibiofilm activity against Candida albicans ATCC 10231 assessed as inhibition of biofilm formation by XTT reduction assay; assay type: functional; how it was run: as §3
[17] = Toxicity in Galleria mellonella larvae assessed as larval survival at 50 ug/ml after 48 hrs relative to control; how it was run: as §1
[18] = Toxicity in Galleria mellonella larvae assessed as larval survival at 5 ug/ml after 24 hrs relative to control; how it was run: as §1
[19] = Toxicity in Galleria mellonella larvae assessed as larval survival at 500 ug/ml after 24 hrs relative to control; how it was run: as §1
[20] = Toxicity in Galleria mellonella larvae assessed as larval survival at 100 ug/ml after 72 hrs relative to control; how it was run: as §1
[21] = Toxicity in Galleria mellonella larvae assessed as larval survival at 500 ug/ml after 72 hrs relative to control; how it was run: as §1
[22] = Toxicity in Galleria mellonella larvae assessed as larval survival at 10 ug/ml after 48 hrs relative to control; how it was run: as §1
Candida albicans [23] = experiment: Antifungal activity against planktonic form of Candida albicans PMC 1082 by broth microdilution method; assay type: organism-based; conditions: in vitro; how it was run: as §4
[24] = Toxicity in Galleria mellonella larvae assessed as larval survival at 50 ug/ml after 24 hrs relative to control; how it was run: as §1
Candida albicans [25] = experiment: Antibiofilm activity against Candida albicans PMC 1082 assessed as inhibition of biofilm formation by XTT reduction assay; assay type: functional; how it was run: as §2
Candida albicans [26] = experiment: Antibiofilm activity against Candida albicans PMC 1042 assessed as inhibition of mature biofilm formation by XTT reduction assay; assay type: functional; how it was run: as §2
Candida albicans [27] = experiment: Antifungal activity against planktonic form of Candida albicans PMC 1042 by broth microdilution method; assay type: organism-based; conditions: in vitro; how it was run: as §4

Brc1ccc(CNCCc2c[nH]c3ccccc23)cc1
survival at 48 h [1]: 100%
survival at 24 h [2]: 100%
MBIC50 (Candida albicans [3]): 8 µg/mL
survival at 72 h [4]: 100%
MBIC50 (Candida albicans [5]): 4 µg/mL
MBIC50 (Candida albicans [6]): 8 µg/mL
survival at 24 h [7]: 100%
MBIC50 (Candida albicans [8]): 8 µg/mL
MIC50 (Candida albicans [9]): 32 µg/mL (≈ 97.2 µM)
survival at 72 h [10]: 100%
MBIC50 (Candida albicans [11]): 8 µg/mL
MIC50 (Candida albicans [12]): 64 µg/mL (≈ 194 µM)
survival at 72 h [13]: 100%
survival at 48 h [14]: 100%
survival at 48 h [15]: 100%
MBIC50 (Candida albicans [16]): 8 µg/mL
survival at 48 h [17]: 100%
survival at 24 h [18]: 100%
survival at 24 h [19]: 100%
survival at 72 h [20]: 100%
survival at 72 h [21]: 100%
survival at 48 h [22]: 100%
MIC50 (Candida albicans [23]): 32 µg/mL (≈ 97.2 µM)
survival at 24 h [24]: 100%
MBIC50 (Candida albicans [25]): 8 µg/mL
MBIC50 (Candida albicans [26]): 2 µg/mL
MIC50 (Candida albicans [27]): 16 µg/mL (≈ 48.6 µM)

O=C(NCCc1c[nH]c2ccccc12)c1ccccc1
MBIC50 (Candida albicans [6]): 32 µg/mL
MIC50 (Candida albicans [12]): > 128 µg/mL
MBIC50 (Candida albicans [16]): 32 µg/mL

O=[N+]([O-])c1ccc(CNCCc2c[nH]c3ccccc23)cc1
MBIC50 (Candida albicans [6]): 32 µg/mL
MIC50 (Candida albicans [12]): > 128 µg/mL
MBIC50 (Candida albicans [16]): 32 µg/mL

O=[N+]([O-])c1cccc(Cl)c1CNCCc1c[nH]c2ccccc12
MBIC50 (Candida albicans [6]): 8 µg/mL
MIC50 (Candida albicans [12]): > 128 µg/mL
MBIC50 (Candida albicans [16]): 16 µg/mL

O=[N+]([O-])c1ccccc1CNCCc1c[nH]c2ccccc12
survival at 48 h [1]: 90%
survival at 24 h [2]: 90%
survival at 72 h [4]: 90%
MBIC50 (Candida albicans [6]): 8 µg/mL
survival at 24 h [7]: 100%
survival at 72 h [10]: 100%
MIC50 (Candida albicans [12]): > 128 µg/mL
survival at 72 h [13]: 100%
survival at 48 h [14]: 100%
survival at 48 h [15]: 100%
MBIC50 (Candida albicans [16]): 64 µg/mL
survival at 48 h [17]: 90%
survival at 24 h [18]: 100%
survival at 24 h [19]: 100%
survival at 72 h [20]: 90%
survival at 72 h [21]: 100%
survival at 48 h [22]: 100%
survival at 24 h [24]: 90%

Brc1ccccc1CNCCc1c[nH]c2ccccc12
MBIC50 (Candida albicans [6]): 16 µg/mL
MIC50 (Candida albicans [12]): 128 µg/mL (≈ 389 µM)
MBIC50 (Candida albicans [16]): 16 µg/mL

O=[N+]([O-])c1ccc(/C=C/CNCCc2c[nH]c3ccccc23)cc1
MBIC50 (Candida albicans [6]): >128 µg/mL
MIC50 (Candida albicans [12]): > 128 µg/mL
MBIC50 (Candida albicans [16]): 8 µg/mL

CN(C)c1ccc(CNCCc2c[nH]c3ccccc23)cc1
MBIC50 (Candida albicans [6]): 16 µg/mL
MIC50 (Candida albicans [12]): > 128 µg/mL
MBIC50 (Candida albicans [16]): 32 µg/mL

NCCc1c[nH]c2ccccc12 [TRYPTAMINE]
MBIC50 (Candida albicans [6]): >128 µg/mL
MIC50 (Candida albicans [12]): > 128 µg/mL
MBIC50 (Candida albicans [16]): 128 µg/mL

O=C(NCCc1c[nH]c2ccccc12)c1ccccn1
MBIC50 (Candida albicans [6]): 32 µg/mL
MIC50 (Candida albicans [12]): > 128 µg/mL
MBIC50 (Candida albicans [16]): 32 µg/mL

OC(Cn1cncn1)(Cn1cncn1)c1ccc(F)cc1F [FLUCONAZOLE]
MBIC50 (Candida albicans [3]): >64 µg/mL
MBIC50 (Candida albicans [5]): >64 µg/mL
MBIC50 (Candida albicans [6]): >128 µg/mL
MBIC50 (Candida albicans [8]): >64 µg/mL
MIC50 (Candida albicans [9]): 2 µg/mL (≈ 6.53 µM)
MBIC50 (Candida albicans [11]): >64 µg/mL
MIC50 (Candida albicans [12]): 0.5 µg/mL (≈ 1.63 µM)
MBIC50 (Candida albicans [16]): 128 µg/mL
MIC50 (Candida albicans [23]): 0.125 µg/mL (≈ 0.408 µM)
MBIC50 (Candida albicans [25]): >64 µg/mL
MBIC50 (Candida albicans [26]): >64 µg/mL
MIC50 (Candida albicans [27]): 8 µg/mL (≈ 26.1 µM)
